The record followed here is ChEMBL document CHEMBL3102769, “Synthesis, docking simulation, biological evaluations and 3D-QSAR study of 5-Aryl-6-(4-methylsulfonyl)-3-(metylthio)-1,2,4-triazine as selective cyclooxygenase-2 inhibitors” (Bioorg Med Chem, 2014).

pIC50: −log10 of the molar value.

Assay [1] concerns Rattus norvegicus. Nature of the assay: Antiinflammatory activity in Wistar rat assessed as change in carrageenan-induced hind paw thickness at 6 mg/kg, ip administered 30 mins prior to carrageenan-challenge measured after 2 hrs (reference value: 1.86 +/- 0.38 mm). Type of assay: functional. The conditions noted are these: route intraperitoneal.
Assay [2] deals with Rattus norvegicus. Nature of the assay: Antiinflammatory activity in Wistar rat assessed as change in carrageenan-induced hind paw thickness at 6 mg/kg, ip administered 30 mins prior to carrageenan-challenge measured after 3 hrs (reference value: 1.78 +/- 0.39 mm). The conditions noted are these: route intraperitoneal. The format is functional.
Assay [3] deals with Mus musculus. Kind of assay: Antinociceptive activity in Swiss albino mouse assessed as licking time in secondary inflammatory period at 3 mg/kg, ip administered 30 mins prior to formalin-challenge (reference value: 217 +/- 68.5 seconds). Type of assay: functional. The conditions noted are these: route intraperitoneal.
The subject of assay [4] is Mus musculus. Nature of the assay: Antinociceptive activity in Swiss albino mouse assessed as licking time in secondary inflammatory period at 6 mg/kg, ip administered 30 mins prior to formalin-challenge (reference value: 217 +/- 68.5 seconds). The format is functional. The conditions noted are these: route intraperitoneal.
Assay [5] concerns Mus musculus. Kind of assay: Antinociceptive activity in Swiss albino mouse assessed as licking time in primary neurogenic period at 6 mg/kg, ip administered 30 mins prior to formalin-challenge (reference value: 80 +/- 19 seconds). Type of assay: functional. The conditions noted are these: route intraperitoneal.
The subject of assay [6] is Rattus norvegicus. Kind of assay: Antiinflammatory activity in Wistar rat assessed as change in carrageenan-induced hind paw thickness at 3 mg/kg, ip administered 30 mins prior to carrageenan-challenge measured after 3 hrs (reference value: 1.78 +/- 0.39 mm). The format is functional. The conditions noted are these: route intraperitoneal.
Assay [7] concerns Mus musculus. Kind of assay: Antinociceptive activity in Swiss albino mouse assessed as licking time in primary neurogenic period at 3 mg/kg, ip administered 30 mins prior to formalin-challenge (reference value: 80 +/- 19 seconds). The format is functional. The conditions noted are these: route intraperitoneal.
The target of assay [8] is T1, Prostaglandin G/H synthase 1 (Ovis aries, UniProt P05979).
T1 sequence (P05979 whole entry): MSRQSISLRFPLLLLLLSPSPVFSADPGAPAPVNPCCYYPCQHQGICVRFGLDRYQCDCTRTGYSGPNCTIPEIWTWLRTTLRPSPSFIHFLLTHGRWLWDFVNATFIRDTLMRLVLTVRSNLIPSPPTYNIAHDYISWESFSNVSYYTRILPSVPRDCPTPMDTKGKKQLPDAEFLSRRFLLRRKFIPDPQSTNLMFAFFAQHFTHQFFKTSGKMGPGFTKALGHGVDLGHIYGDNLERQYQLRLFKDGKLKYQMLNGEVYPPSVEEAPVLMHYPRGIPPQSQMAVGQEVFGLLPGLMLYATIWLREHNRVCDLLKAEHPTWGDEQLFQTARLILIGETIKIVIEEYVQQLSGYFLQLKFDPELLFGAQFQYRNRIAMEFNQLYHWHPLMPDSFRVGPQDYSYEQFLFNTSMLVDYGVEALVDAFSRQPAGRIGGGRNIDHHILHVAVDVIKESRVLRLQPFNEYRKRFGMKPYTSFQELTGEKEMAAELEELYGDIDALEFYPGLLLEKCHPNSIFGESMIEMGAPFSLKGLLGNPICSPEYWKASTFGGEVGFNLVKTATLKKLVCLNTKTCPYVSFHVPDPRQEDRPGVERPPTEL
Kind of assay: Inhibition of ovine COX1 using arachidonic acid as substrate by chemiluminescence assay. Summed up: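 Ovine COX-1 chemiluminescent inhibitor screening kit: heme-catalyzed hydroperoxidase activity generates luminescence with a cyclic naphthalene hydrazide and arachidonic acid substrate. Luminescence serves as the index of catalytic activity. IC50 is the concentration giving 50% inhibition of enzyme activity.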

The subject of assay [9] is Rattus norvegicus. Kind of assay: Antiinflammatory activity in Wistar rat assessed as change in carrageenan-induced hind paw thickness at 3 mg/kg, ip administered 30 mins prior to carrageenan-challenge measured after 1 hr (reference value: 1.84 +/- 0.41 mm). The conditions noted are these: route intraperitoneal. The format is functional.
Assay [10] relates to Rattus norvegicus. Kind of assay: Antiinflammatory activity in Wistar rat assessed as change in carrageenan-induced hind paw thickness at 3 mg/kg, ip administered 30 mins prior to carrageenan-challenge measured after 2 hrs (reference value: 1.86 +/- 0.38 mm). Type of assay: functional. The conditions noted are these: route intraperitoneal.
The subject of assay [11] is Rattus norvegicus. Kind of assay: Antiinflammatory activity in Wistar rat assessed as change in carrageenan-induced hind paw thickness at 6 mg/kg, ip administered 30 mins prior to carrageenan-challenge measured after 1 hr (reference value: 1.84 +/- 0.41 mm). The format is functional. The conditions noted are these: route intraperitoneal.
Assay [12] deals with Mus musculus. Kind of assay: Antinociceptive activity in Swiss albino mouse assessed as licking time in secondary inflammatory period at 5 mg/kg, ip administered 30 mins prior to formalin-challenge (reference value: 217 +/- 68.5 seconds). The format is functional. The conditions noted are these: route intraperitoneal.
Assay [13] relates to Mus musculus. Nature of the assay: Antinociceptive activity in Swiss albino mouse assessed as licking time in primary neurogenic period at 5 mg/kg, ip administered 30 mins prior to formalin-challenge (reference value: 80 +/- 19 seconds). The conditions noted are these: route intraperitoneal. Type of assay: functional.
For assay [14], the system named is Rattus norvegicus. Kind of assay: Antiinflammatory activity in Wistar rat assessed as change in carrageenan-induced hind paw thickness at 5 mg/kg, ip administered 30 mins prior to carrageenan-challenge measured after 1 hr (reference value: 1.84 +/- 0.41 mm). Type of assay: functional. The conditions noted are these: route intraperitoneal.
For assay [15], the system named is Rattus norvegicus. Kind of assay: Antiinflammatory activity in Wistar rat assessed as change in carrageenan-induced hind paw thickness at 5 mg/kg, ip administered 30 mins prior to carrageenan-challenge measured after 3 hrs (reference value: 1.78 +/- 0.39 mm). The conditions noted are these: route intraperitoneal. Type of assay: functional.
Assay [16] deals with Rattus norvegicus. Kind of assay: Antiinflammatory activity in Wistar rat assessed as change in carrageenan-induced hind paw thickness at 5 mg/kg, ip administered 30 mins prior to carrageenan-challenge measured after 2 hrs (reference value: 1.86 +/- 0.38 mm). The format is functional. The conditions noted are these: route intraperitoneal.

Turning to `CSc1nnc(-c2ccc(S(C)(=O)=O)cc2)c(-c2ccc(Cl)cc2)n1`, the Activity with Rattus norvegicus [1] turned out to be 0.58 mm; with Rattus norvegicus [2] it was 0.41 mm; in the assay with Rattus norvegicus [6], 0.54 mm; in the assay with Rattus norvegicus [9], 1 mm; with Rattus norvegicus [10], 0.71 mm; with Rattus norvegicus [11], 0.89 mm. For the same molecule, the Time came out at 85 s in the assay on Mus musculus [3], 140 s in the assay with Mus musculus [4], 37 s in the assay with Mus musculus [5] and 30 s in the assay with Mus musculus [7]. This molecule also had a pIC50 in [8] of 4.40.
Consider `COc1ccc2c(c1)c(CC(=O)O)c(C)n2C(=O)c1ccc(Cl)cc1` [INDOMETHACIN], for which the results for the Time in the assay with Mus musculus [12] and in the assay with Mus musculus [13] were 127 s and 45 s, respectively. In addition, the Activity was 1.05 mm with Rattus norvegicus [14], 0.57 mm in the assay with Rattus norvegicus [15] and 0.81 mm in the assay on Rattus norvegicus [16].
Take `CSc1nnc(-c2ccc(S(C)(=O)=O)cc2)c(-c2ccc(C)cc2)n1`: the Activity in the assay on Rattus norvegicus [1] is on record as 0.8 mm; with Rattus norvegicus [2], 0.67 mm; in the assay on Rattus norvegicus [6], 0.55 mm; in the assay with Rattus norvegicus [9] it was 0.87 mm; in the assay with Rattus norvegicus [10], 0.68 mm; in the assay with Rattus norvegicus [11] it was 0.98 mm. Further, the Time turned out to be 175 s in the assay on Mus musculus [3], 139 s in the assay with Mus musculus [4], 61 s in the assay on Mus musculus [5] and 49 s in the assay with Mus musculus [7]. The pIC50 in assay [8] is 4.28.
`CSc1nnc(-c2ccc(S(C)(=O)=O)cc2)c(-c2ccccc2)n1`: the Activity in the assay with Rattus norvegicus [1] turned out to be 0.94 mm; with Rattus norvegicus [2], 0.83 mm; in the assay with Rattus norvegicus [6], 1.19 mm; in the assay on Rattus norvegicus [9], 1.45 mm; in the assay on Rattus norvegicus [10] it was 1.77 mm; in the assay with Rattus norvegicus [11] it was 1.09 mm. In addition, the Time in the assay on Mus musculus [3] is 133 s; in the assay with Mus musculus [4], 155 s; in the assay with Mus musculus [5], 58 s; in the assay with Mus musculus [7] it was 57 s. The same molecule showed a pIC50 in assay [8] of 4.26.
For `CSc1nnc(-c2ccc(S(C)(=O)=O)cc2)c(-c2ccc(F)cc2)n1`, the Activity came out at 0.56 mm in the assay with Rattus norvegicus [1]; 0.34 mm with Rattus norvegicus [2]; 0.97 mm in the assay with Rattus norvegicus [6]; 1.24 mm in the assay on Rattus norvegicus [9]; 1.16 mm in the assay with Rattus norvegicus [10]; 0.75 mm with Rattus norvegicus [11]. For the same molecule, the Time with Mus musculus [3] came out at 127 s; with Mus musculus [4] it was 152 s; in the assay with Mus musculus [5] it was 34 s; in the assay on Mus musculus [7], 52 s. Moreover, the pIC50 in [8] was 4.29.
Turning to `COc1ccc(-c2nc(SC)nnc2-c2ccc(S(C)(=O)=O)cc2)cc1`, the Activity is given as 0.43 mm with Rattus norvegicus [1]; 0.3 mm in the assay with Rattus norvegicus [2]; 0.64 mm with Rattus norvegicus [6]; 0.96 mm in the assay on Rattus norvegicus [9]; 0.72 mm with Rattus norvegicus [10]; 0.58 mm in the assay with Rattus norvegicus [11]. Besides, the Time is 227 s with Mus musculus [3], 118 s in the assay with Mus musculus [4], 49 s in the assay with Mus musculus [5] and 46 s in the assay on Mus musculus [7]. The molecule further gave a pIC50 in assay [8] of 4.30.
